The results in this text go back to ChEMBL document CHEMBL3045704, “Biflavonoids isolated from Selaginella lepidophylla inhibit photosynthesis in spinach chloroplasts” (J Agric Food Chem, 2008).

Assay [1] has as its system Spinacia oleracea. Nature of the assay: Inhibition of thylakoid membrane bound Magnesium-transporting Mg2+ ATPase in Spinacia oleracea (spinach) leaves chloroplasts assessed as enzyme activity at 100 uM. Set-up: scale not given: the % may be the effect or the level left. In outline: (§1)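 Chloroplasts were ground in 350 mM sorbitol, 5 mM ascorbate and 20 mM MES pH 6.5, centrifuged 3000g for 60 s, washed, and resuspended in 35 mM HEPES pH 7.6. Light-triggered thylakoid-bound Mg2+-ATPase was assayed via released Pi (Sumner method), expressed as µM P/mg Chl/h and as % of control. Tested at 100–300 µM, or NH4Cl at 1–6 mM.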

Assay [2] addresses T1, Photosystem I iron-sulfur center (Spinacia oleracea) (UniProt P10098).
T1 sequence (whole entry): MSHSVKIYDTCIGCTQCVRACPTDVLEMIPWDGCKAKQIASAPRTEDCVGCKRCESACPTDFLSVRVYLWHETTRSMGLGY
In words: Inhibition of photosystem I in Spinacia oleracea (spinach) leaves intact chloroplasts assessed as electron transport flow from TMQH2 to MV at 100 uM. Also on record: scale not given: the % may be the effect or the level left. In outline: (§2)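 Electron flow from TMQH2 to MV was determined polarographically with a Clark electrode in basal electron transport medium.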

The target of assay [3] is Photosystem II protein D1 (Spinacia oleracea) (UniProt P69560). In words: Inhibition of photosystem II in Spinacia oleracea (spinach) leaves intact chloroplasts assessed as electron transport flow from H2O to DCPIP at 200 uM. Set-up: scale not given: the % may be the effect or the level left. In outline: (§3)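 Uncoupled PSII, water to DCPIP, was followed as DCPIP-supported O2 evolution on a Clark electrode. Medium: basal electron transport medium with 1 µM DBMIB, 100 µM DCPIP, 300 µM K3[Fe(CN)6] and 6 mM NH4Cl, without MV. I50 values were calculated.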

The subject of assay [4] is Spinacia oleracea. In words: Inhibition of thylakoid membrane bound Magnesium-transporting Mg2+ ATPase in Spinacia oleracea (spinach) leaves chloroplasts assessed as enzyme activity at 300 uM. Set-up: scale not given: the % may be the effect or the level left. In short, it runs like this: as §1
The test system of assay [5] is Spinacia oleracea. Nature of the assay: Inhibition of ATP synthesis in Spinacia oleracea (spinach) leaves intact chloroplasts. The following applies: read-out: I50. In kind it is functional.
Assay [6] has as its target T1, Photosystem I iron-sulfur center (Spinacia oleracea). Nature of the assay: Inhibition of photosystem I in Spinacia oleracea (spinach) leaves intact chloroplasts assessed as electron transport flow from DCPIP to MV at 100 uM. Also on record: scale not given: the % may be the effect or the level left. In short, it runs like this:
(§4)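 Uncoupled PSI flow, reduced DCPIP to MV, in basal electron transport medium (3 mL). Additions: 10 µM DCMU, 100 µM DCPIP, 300 µM ascorbate and 6 mM NH4Cl. O2 uptake was monitored with a Clark electrode.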

Assay [7] shares this target. Nature of the assay: Inhibition of photosystem I in Spinacia oleracea (spinach) leaves intact chloroplasts assessed as electron transport flow from DCPIP to MV at 200 uM. Also on record: scale not given: the % may be the effect or the level left. In outline: as §4
Assay [8] concerns the target Photosystem II protein D1 (Spinacia oleracea) (UniProt P69560). Nature of the assay: Inhibition of photosystem II in Spinacia oleracea (spinach) leaves intact chloroplasts assessed as electron transport flow from H2O to DCPIP at 300 uM. Also on record: scale not given: the % may be the effect or the level left. In outline:
as §3

The target in assay [9] is T1, Photosystem I iron-sulfur center (Spinacia oleracea). In words: Inhibition of photosystem I in Spinacia oleracea (spinach) leaves intact chloroplasts assessed as electron transport flow from TMQH2 to MV at 200 uM. Set-up: scale not given: the % may be the effect or the level left. In short, it runs like this:
as §2

In assay [10] the test system is Spinacia oleracea. Nature of the assay: Inhibition of uncoupled electron transport flow in Spinacia oleracea (spinach) leaves intact chloroplasts at 300 uM. In kind it is functional.
Assay [11] concerns Spinacia oleracea. In words: Inhibition of thylakoid membrane bound Magnesium-transporting Mg2+ ATPase in Spinacia oleracea (spinach) leaves chloroplasts assessed as enzyme activity at 200 uM. Set-up: scale not given: the % may be the effect or the level left. In outline:
as §1

Assay [12] has as its target T1, Photosystem I iron-sulfur center (Spinacia oleracea). Nature of the assay: Inhibition of photosystem I in Spinacia oleracea (spinach) leaves intact chloroplasts assessed as electron transport flow from TMQH2 to MV at 300 uM. Set-up: scale not given: the % may be the effect or the level left. In outline: as §2
For assay [13], the target named is Photosystem II protein D1 (Spinacia oleracea) (UniProt P69560). Nature of the assay: Inhibition of photosystem II in Spinacia oleracea (spinach) leaves intact chloroplasts assessed as electron transport flow from H2O to DCPIP at 100 uM. Set-up: scale not given: the % may be the effect or the level left. In short, it runs like this:
as §3

In assay [14] the target is T1, Photosystem I iron-sulfur center (Spinacia oleracea). In words: Inhibition of photosystem I in Spinacia oleracea (spinach) leaves intact chloroplasts assessed as electron transport flow from DCPIP to MV at 300 uM. Also on record: scale not given: the % may be the effect or the level left. In short, it runs like this: as §4
Assay [15] relates to Spinacia oleracea. In words: Increase in chlorophyll a fluorescence in freshly lysed Spinacia oleracea (spinach) leaves chloroplasts at 10 uM.
The test system of assay [16] is Spinacia oleracea. In words: Inhibition of thylakoid membrane bound Magnesium-transporting Mg2+ ATPase in Spinacia oleracea (spinach) leaves chloroplasts assessed as enzyme activity at 1 mM. Set-up: scale not given: the % may be the effect or the level left. In short, it runs like this:
as §1

In assay [17] the test system is Spinacia oleracea. Nature of the assay: Inhibition of thylakoid membrane bound Magnesium-transporting Mg2+ ATPase in Spinacia oleracea (spinach) leaves chloroplasts assessed as enzyme activity at 3 mM. Set-up: scale not given: the % may be the effect or the level left. In short, it runs like this:
as §1

For assay [18], the system named is Spinacia oleracea. Nature of the assay: Inhibition of thylakoid membrane bound Magnesium-transporting Mg2+ ATPase in Spinacia oleracea (spinach) leaves chloroplasts assessed as enzyme activity at 6 mM. Also on record: scale not given: the % may be the effect or the level left. In outline:
as §1

In assay [19] the target is T1, Photosystem I iron-sulfur center (Spinacia oleracea). Nature of the assay: Inhibition of photosystem I in Spinacia oleracea (spinach) leaves intact chloroplasts assessed as electron transport flow from DCPIP to MV at 50 uM. Also on record: scale not given: the % may be the effect or the level left. In short, it runs like this: as §4
The target is the same in assay [20]. Nature of the assay: Inhibition of photosystem I in Spinacia oleracea (spinach) leaves chloroplasts assessed as effect on partial reaction from PMS reduced with ascorbate to MV using KCN treated thylakoids. In short, it runs like this: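 Chloroplasts were held in basal medium with 30 mM KCN for 60 min at 4 °C in the dark to release plastocyanin. They were then diluted in sucrose/30 mM HEPES-NaOH pH 7.2/2 mM MgCl2, centrifuged 5000g for 2 min and resuspended. Flow from 100 µM PMS/300 µM ascorbate to MV was assayed in basal medium plus 1 µM DBMIB.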

Assay [21] addresses Photosystem II protein D1 (Spinacia oleracea) (UniProt P69560). Nature of the assay: Inhibition of photosystem II in Spinacia oleracea (spinach) leaves intact chloroplasts assessed as electron transport flow from H2O to DCPIP at 50 uM. Also on record: scale not given: the % may be the effect or the level left. In outline: as §3
Assay [22] deals with T1, Photosystem I iron-sulfur center (Spinacia oleracea). In words: Inhibition of photosystem I in Spinacia oleracea (spinach) leaves intact chloroplasts assessed as electron transport flow from TMQH2 to MV at 50 uM. Set-up: scale not given: the % may be the effect or the level left. In outline: as §2
Assay [23] has as its target Photosystem II protein D1 (Spinacia oleracea) (UniProt P69560). In words: Inhibition of photosystem II in Spinacia oleracea (spinach) leaves intact chloroplasts assessed as electron transport flow from H2O to SiMo at 300 uM. Set-up: scale not given: the % may be the effect or the level left. In short, it runs like this:
(§5)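 Uncoupled partial PSII reaction, water to silicomolybdate, measured by Clark electrode O2 evolution. Basal medium (sorbitol/KCl/MgCl2/KCN/30 mM tricine pH 8) was supplemented with 200 µM SiMo, 10 µM DCMU and 6 mM NH4Cl, without MV. I50 values were calculated.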

The target is the same in assay [24]. In words: Inhibition of photosystem II in Spinacia oleracea (spinach) leaves intact chloroplasts assessed as electron transport flow from DPC to DCPIP at 200 uM. Also on record: scale not given: the % may be the effect or the level left. In outline:
(§6)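 Thylakoids (45 µg Chl) were pretreated with 0.8 M Tris pH 8.0 for 30 min at 4 °C, centrifuged 5000g for 2 min and resuspended in reaction medium. Electron flow from DPC to DCPIP was read spectrophotometrically at 600 nm, with DCPIP reduction quantified by its molar extinction coefficient. I50 values were calculated.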

For assay [25] the target is unchanged. In words: Inhibition of photosystem II in Spinacia oleracea (spinach) leaves intact chloroplasts assessed as electron transport flow from H2O to SiMo at 100 uM. Also on record: scale not given: the % may be the effect or the level left. In outline: as §5
For assay [26] the target is unchanged. Nature of the assay: Inhibition of photosystem II in Spinacia oleracea (spinach) leaves intact chloroplasts assessed as electron transport flow from DPC to DCPIP at 300 uM. Also on record: scale not given: the % may be the effect or the level left. In short, it runs like this:
as §6

Assay [27] shares this target. Nature of the assay: Inhibition of photosystem II in Spinacia oleracea (spinach) leaves intact chloroplasts assessed as electron transport flow from DPC to DCPIP at 100 uM. Also on record: scale not given: the % may be the effect or the level left. In outline: as §6
Assay [28] relates to Spinacia oleracea. Nature of the assay: Inhibition of basal electron transport flow in Spinacia oleracea (spinach) leaves intact chloroplasts at 88 uM. In kind it is functional.
In assay [29] the target is Photosystem II protein D1 (Spinacia oleracea) (UniProt P69560). Nature of the assay: Inhibition of photosystem II in freshly lysed Spinacia oleracea (spinach) leaves chloroplasts assessed as induction of loss of reactions centers capacity to capture excitons at 300 to 900 uM. In outline:
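JIP-test on Chl a fluorescence transients of freshly lysed spinach chloroplasts, dark-adapted 5 min at 20 µg/mL Chl. Measured at room temperature with a Handy PEA at 300, 600 and 900 µM. Parameters such as […] VJ were derived from the curves and expressed relative to control (%). Results are the average of three replicates.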

Assay [30] shares this target. Nature of the assay: Inhibition of photosystem II in Spinacia oleracea (spinach) leaves intact chloroplasts assessed as electron transport flow from H2O to SiMo at 200 uM. Set-up: scale not given: the % may be the effect or the level left. In short, it runs like this: as §5
Assay [31] concerns Spinacia oleracea. In words: Inhibition of uncoupled electron transport flow in Spinacia oleracea (spinach) leaves intact chloroplasts. It counts as functional. To be noted: read-out: I50.

Activity calls are given as the source filed them. The rule behind the calls is not given here.

For the compound `COc1cc(O)cc2c1C(=O)CC(c1ccc(O)c(-c3c(O)cc4oc(-c5ccc(O)cc5)cc(=O)c4c3O)c1)O2` (stereo not drawn), the Activity in assay [1] came out at 63%; in [2] it was 100%; in assay [3], 100%; in assay [4], 20%; in assay [6] it was 100%; in assay [7] it was 100%. Also, the Activity in assay [8] came out at 100%; in assay [9], 100%; in [11] it was 44%; in assay [12] it was 100%; in assay [13], 100%; in assay [14], 100%. Also, the IC50 in assay [5] was 79 µM. The Inhibition % in assay [10] is 25%.

On to `CN(C)C(=O)Nc1ccc(Cl)c(Cl)c1`, for which the outcome in assay [15] was Active.

For the compound `Cl.N`, the Activity in assay [16] is 206%; in assay [17], 240%; in assay [18] it was 124%.

With `O=C1CC(c2ccc(O)c(-c3c(O)cc4oc(-c5ccc(O)cc5)cc(=O)c4c3O)c2)Oc2cc(O)cc(O)c21` (stereo not drawn) [2,3-DIHYDROROBUSTAFLAVONE], the Activity was found to be 53% in [1]; 98% in [2]; 100% in [3]; 34% in assay [4]; 74% in assay [6]; 96% in assay [19]. Moreover, the Activity stood at 71% in assay [7]; 100% in assay [8]; 74% in assay [9]; 47% in [11]; 72% in [12]; 100% in assay [13]. The Activity in assay [21] turned out to be 100%; in [14], 71%; in assay [22] it was 100%. Besides, in assay [5], the IC50 was 39 µM. Further, in assay [20], the inhibition result was “inactive”. In addition, the Inhibition % in assay [10] was determined as 32%.

Regarding `O=c1cc(-c2ccc(O)c(-c3c(O)cc4oc(-c5ccc(O)cc5)cc(=O)c4c3O)c2)oc2cc(O)cc(O)c12` [ROBUSTAFLAVONE], the Activity in assay [1] turned out to be 76%; in assay [23] it was 50%; in assay [2], 100%; in assay [3], 43%; in [4], 76%; in assay [24], 35%. The Activity in assay [25] is 100%; in assay [6] it was 100%; in assay [7] it was 100%; in [8] it was 29%; in assay [26] it was 9%; in assay [9], 100%. Besides, the Activity in [27] turned out to be 89%; in [11], 76%; in assay [12], 100%; in assay [13], 57%; in assay [14], 100%; in [30], 50%. For the same compound, the IC50 was 44 µM in assay [5] and 88 µM in assay [31]. In assay [28], the inhibition is 22%. Further, in [29], the inhibition entry was “Active”.

Broadly, the inhibition is the percentage by which the read-out fell short of the control.
